Key:
P2X purinoceptor 7 [1] = molecular target: T1, P2X purinoceptor 7 (Homo sapiens, UniProt Q99572); experiment: Antagonist activity at human P2X7 receptor expressed in HEK293 cells assessed as inhibition of BzATP-induced calcium-flux measured after 60 mins by FLIPR analysis
T1 sequence (Q99572 whole entry): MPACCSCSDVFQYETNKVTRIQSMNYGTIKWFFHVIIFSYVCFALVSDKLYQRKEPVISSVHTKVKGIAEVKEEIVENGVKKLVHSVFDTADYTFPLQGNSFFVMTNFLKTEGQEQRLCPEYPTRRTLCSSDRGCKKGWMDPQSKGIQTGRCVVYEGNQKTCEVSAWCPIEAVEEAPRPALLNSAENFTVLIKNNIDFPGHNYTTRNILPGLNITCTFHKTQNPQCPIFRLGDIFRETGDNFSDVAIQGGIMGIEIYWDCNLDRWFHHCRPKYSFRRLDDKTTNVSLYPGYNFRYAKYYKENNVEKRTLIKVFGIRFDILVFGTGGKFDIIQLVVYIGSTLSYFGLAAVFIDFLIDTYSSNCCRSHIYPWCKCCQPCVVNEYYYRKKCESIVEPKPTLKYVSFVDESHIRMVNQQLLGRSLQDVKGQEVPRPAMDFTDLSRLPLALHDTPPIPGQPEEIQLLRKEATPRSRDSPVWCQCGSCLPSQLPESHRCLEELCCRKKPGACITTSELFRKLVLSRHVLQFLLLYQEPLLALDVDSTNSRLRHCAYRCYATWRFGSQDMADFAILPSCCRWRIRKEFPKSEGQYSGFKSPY

P2X purinoceptor 7 [2] = molecular target: T2, P2X purinoceptor 7 (Rattus norvegicus, UniProt Q64663); experiment: Antagonist activity at rat P2X7 receptor expressed in HEK293 cells assessed as inhibition of BzATP-induced calcium-flux measured after 60 mins by FLIPR analysis
T2 sequence (Q64663 whole entry): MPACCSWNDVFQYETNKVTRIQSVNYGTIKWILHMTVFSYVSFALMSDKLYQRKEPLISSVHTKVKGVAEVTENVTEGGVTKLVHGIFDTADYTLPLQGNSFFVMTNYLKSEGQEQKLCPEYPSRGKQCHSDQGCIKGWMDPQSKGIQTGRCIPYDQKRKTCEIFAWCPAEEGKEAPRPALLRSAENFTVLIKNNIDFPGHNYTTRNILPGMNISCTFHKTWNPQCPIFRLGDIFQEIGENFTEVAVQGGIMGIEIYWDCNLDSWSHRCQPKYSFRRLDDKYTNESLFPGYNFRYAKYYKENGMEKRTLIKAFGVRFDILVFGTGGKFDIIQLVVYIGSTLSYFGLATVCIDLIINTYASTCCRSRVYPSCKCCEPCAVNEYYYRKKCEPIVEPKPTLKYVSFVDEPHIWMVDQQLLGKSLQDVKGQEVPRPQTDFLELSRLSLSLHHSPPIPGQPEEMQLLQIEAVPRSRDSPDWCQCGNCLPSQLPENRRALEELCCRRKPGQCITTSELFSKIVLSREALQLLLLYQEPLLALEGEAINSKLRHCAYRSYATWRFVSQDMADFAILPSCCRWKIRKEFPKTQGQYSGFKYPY
Summary of the method: (§1)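 Stable rat or mouse P2X7 HEK293 cells in HBSS/20 mM HEPES/2.5 mM probenecid/0.05% BSA, pH 7.4, were loaded with Fluo-4 NW (37 °C 30 min, RT 30 min). After 30 min at RT, calcium fluorescence was read by FLIPR; n ≥ 3.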

P2X purinoceptor 7 [3] = molecular target: T3, P2X purinoceptor 7 (Mus musculus, UniProt Q9Z1M0); experiment: Antagonist activity at mouse P2X7 receptor expressed in HEK293 cells assessed as inhibition of BzATP-induced calcium-flux measured after 60 mins by FLIPR analysis; summary of the method: as §1
T3 sequence (Q9Z1M0 whole entry): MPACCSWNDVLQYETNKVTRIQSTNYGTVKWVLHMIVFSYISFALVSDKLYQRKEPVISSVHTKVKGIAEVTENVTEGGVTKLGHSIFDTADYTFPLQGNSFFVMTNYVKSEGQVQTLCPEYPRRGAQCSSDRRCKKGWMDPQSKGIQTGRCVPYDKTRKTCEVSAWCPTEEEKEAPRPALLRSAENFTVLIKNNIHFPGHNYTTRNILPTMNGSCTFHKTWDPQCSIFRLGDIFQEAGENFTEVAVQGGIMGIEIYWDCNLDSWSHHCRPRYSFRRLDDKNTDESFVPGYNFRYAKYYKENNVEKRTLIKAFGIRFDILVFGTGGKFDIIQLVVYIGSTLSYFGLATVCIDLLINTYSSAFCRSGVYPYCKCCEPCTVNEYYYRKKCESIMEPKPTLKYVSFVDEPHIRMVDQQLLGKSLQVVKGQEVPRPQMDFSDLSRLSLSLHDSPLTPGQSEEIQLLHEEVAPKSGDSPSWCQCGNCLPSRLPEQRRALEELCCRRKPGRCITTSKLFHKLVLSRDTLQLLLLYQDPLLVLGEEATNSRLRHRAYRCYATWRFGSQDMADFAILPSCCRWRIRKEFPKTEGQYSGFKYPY

P2X purinoceptor 7 [4] = molecular target: T2, P2X purinoceptor 7; experiment: Displacement of [3H]-A-804598 from rat P2X7 receptor expressed in HEK293 cell membrane by in vitro binding assay

IC50 (P2X purinoceptor 7 [1]): 5800 nM | IC50 (P2X purinoceptor 7 [2]): 200 nM | IC50 (P2X purinoceptor 7 [3]): 1300 nM | Ki (P2X purinoceptor 7 [4]): 1000 nM
Compound: CCOc1ccc(Nc2ccc(/C(=C3C=C/C(=[N+](/CC)Cc4cccc(S(=O)(=O)[O-])c4)C=C/3C)c3ccc(N(CC)Cc4cccc(S(=O)(=O)O)c4)cc3C)cc2)cc1 [E133]

Reference: BindingDB's records for doi:10.1021/acs.jmedchem.0c02249 (Lundbeck Research Usa, 2021)
